For this test, the system named is HT-1080. The experiment in a line: Cytotoxicity against human HT1080 cells after 72 hrs by MTT assay. Type of test: functional, cell-based. The settings on record: HT-1080, 72 h. The gist of the method:
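HT-1080 human fibrosarcoma cells, harvested in exponential growth, seeded at 2 × 10^3 cells/well and left 24 h at 37 °C in humidified 5% CO2 to attach. Exposed to varying concentrations of test compounds in medium for 72 h. MTT (0.5 mg/mL) added for 2 h, formazan extracted with DMSO, absorbance read at 550 nm. Viability and IC50 taken from means of three wells.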

The values below come from ChEMBL document CHEMBL1153740, “Quassinoids from Eurycoma longifolia” (J Nat Prod, 2009).

pIC50: −log10 of the molar value.

In the case of `CC1=CC(=O)[C@@H](O)[C@]2(C)[C@H]3[C@@H](O)[C@@H]4OC(=O)[C@@H]([C@H]4C)[C@]3(C)[C@H](O)C[C@@H]12`, the pIC50 was 5.21.

In the case of `CC1=CC(=O)[C@@H](O)[C@@]2(C)[C@H]1CC(=O)[C@@]1(C)[C@H]3C(=O)O[C@H]([C@@H]3C)[C@H](O)[C@@H]12` [EURYCOMALACTONE], the pIC50 was 6.01.

`CC1=CC(=O)[C@@H](O)[C@]2(C)[C@H]3[C@]4(O)OC[C@@]35[C@@H](C[C@@H]12)OC(=O)[C@H](O)[C@]5(O)[C@@H](C)[C@H]4O`: the negative-log IC50 (pIC50) is 4.05. This pIC50 is 1.96 log units lower than that of the compound before.

The compound `CC1=CC(=O)[C@@H](O)[C@@]2(C)[C@H]1[C@@H](O)[C@H]1OC(=O)[C@H](O)[C@@]3(O)[C@@H](C)[C@@H](O)[C@H](O)[C@H]2[C@@]13C` showed a pIC50 of 4.05.

Turning to `CC1=CC(=O)[C@@H](O)[C@@]2(C)[C@H]1[C@@H](O)C(=O)[C@@]1(C)[C@H]3C(=O)O[C@H]([C@@H]3C)[C@H](O)[C@@H]12`, the pIC50 is 5.30.

`COc1cccc2c1C(=O)c1c(O)c3c(c(O)c1C2=O)C[C@@](O)(C(=O)CO)C[C@@H]3O[C@H]1C[C@H](N)[C@H](O)[C@H](C)O1` [DOXORUBICIN] showed a pIC50 of 6.28.

`C=C1C[C@H](O)[C@@H](O)[C@@]2(C)[C@H]1CC(=O)[C@@]1(C)[C@H]3C(=O)O[C@H]([C@@H]3C)[C@H](O)[C@@H]12` gave a pIC50 of 4.35.

In the case of `CC1=CC(=O)[C@@]2(C)C1=CC(=O)[C@]1(C)[C@@H]2[C@@H](O)[C@@H]2OC(=O)[C@H]1[C@H]2C` [LAURYCOLACTONE B], the pIC50 was less than 4.00.

In turn, `CC1=CC(=O)[C@@H](O)[C@]2(C)[C@H]3[C@@H](O)[C@H](O)[C@H](C)[C@]4(O)[C@@H](O)C(=O)O[C@H](C[C@@H]12)[C@]34C` had a pIC50 of 5.96.

For the compound `CC1=C2C(=O)[C@H](O)[C@]3(C)[C@H]([C@@H](O)[C@@H]4OC(=O)[C@H]3[C@H]4C)[C@@]2(C)[C@H](O)[C@@H](O)C1`, the pIC50 was less than 4.00.

In the case of `CC1=CC(=O)[C@@H](O)[C@@]2(C)[C@H]1[C@@H](O)[C@H]1OC(=O)C3[C@@H](C)[C@H](O)[C@H](O)[C@H]2[C@]31C` (stereo partly drawn) [LONGILACTONE], the pIC50 is 4.72.

The compound `C[C@H]1[C@H]2OC(=O)[C@@H]1[C@]1(C)C(=O)C=C3[C@H](C)C[C@H](O)[C@@H](O)[C@]3(C)[C@H]1[C@H]2O` [EURYCOMALIDE A] had a pIC50 of 4.05.

`CC1=CC(=O)[C@@H](O)[C@]2(C)[C@H]3[C@@H](O)[C@@H]4OC(=O)[C@@H]([C@H]4C)[C@]3(C)C(=O)C[C@@]12O` showed a pIC50 of 5.06.

The compound `CC1=C[C@H](O)[C@@H](O)[C@@]2(C)C1=CC(=O)[C@]1(C)[C@@H]2[C@@H](O)[C@@H]2OC(=O)[C@H]1[C@H]2C` [EURYCOMALIDE B] had a pIC50 of 4.41.

As for `CC1=C[C@H](O)[C@@H](O)[C@@]2(C)[C@H]1[C@@H](O)C(=O)[C@@]1(C)[C@H]3C(=O)O[C@H]([C@@H]3C)[C@H](O)[C@@H]12`, the pIC50 is 4.19.

For `C[C@H]1[C@H]2OC(=O)[C@@H]1[C@]1(C)C(=O)C=C3[C@@](C)([C@H]1[C@H]2O)[C@H](O)[C@@H](O)[C@H]1O[C@@]31C`, the pIC50 was less than 4.00.

The compound `CC1=CC(=O)O[C@@H]1[C@@]1(C)C[C@H]2OC(=O)[C@H](O)[C@@]3(O)[C@@H](C)[C@@H](O)[C@@]4(O)OC[C@]23[C@@H]14` showed a pIC50 of less than 4.00.

In turn, `O=c1[nH]cc(F)c(=O)[nH]1` [FLUOROURACIL] had a pIC50 of 5.28.

`C[C@H]1[C@H]2OC(=O)[C@@H]1[C@]1(C)C(=O)C=C3C4(C)OC4C(=O)[C@@H](O)[C@]3(C)[C@H]1[C@H]2O` (stereo partly drawn) gave a pIC50 of less than 4.00.

Compound `CC1=C[C@H](O)[C@@H](O)[C@@]2(C)[C@H]1CC(=O)[C@@]1(C)[C@H]3C(=O)O[C@H]([C@@H]3C)[C@H](O)[C@@H]12` [EURYCOLACTONE E] showed a pIC50 of 5.14.

`CC(=O)O[C@@H]1[C@H](C)[C@]2(O)[C@@H](OC(C)=O)C(=O)O[C@@H]3C[C@H]4C(C)=CC(=O)[C@@H](O)[C@]4(C)[C@H]4[C@]1(O)OC[C@]432`: the pIC50 was less than 4.00.

With `CC1=CC(=O)[C@@H](O)[C@@]2(C)C1=CC(=O)[C@]1(C)[C@@H]2[C@@H](O)[C@@H]2OC(=O)[C@H]1[C@H]2C`, the pIC50 was 5.28.

With `CC1=CC(=O)[C@]2(C)[C@H]3[C@@H](O)[C@@H]4OC(=O)[C@@H]([C@H]4C)[C@]3(C)C(=O)C[C@@H]12` [LAURYCOLACTONE A], the pIC50 is less than 4.00.
